ChEMBL document CHEMBL3286351, “Antibacterial evaluation of structurally amphipathic, membrane active small cationic peptidomimetics: synthesized by incorporating 3-amino benzoic acid as peptidomimetic element” (Eur J Med Chem, 2014)
≈ marks a conversion by molar mass, not a printed value. Where a SMILES comes first, the peptide text is derived from it. [ ]: non-standard residue; d: D form. 3Abz = Nc1cccc(C(=O)O)c1; Orn = NCCC[CH](N)C(=O)O

Assays:
[1] = test system: Staphylococcus epidermidis; assay: Antibacterial activity against methicillin-resistant Staphylococcus epidermidis ATCC 51625 assessed as growth inhibition after 18 hrs by CLSI microdilution broth assay; assay type: functional; details: ATCC 51625, 18 h
Method in brief: (§1)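 Modified CLSI broth microdilution in Mueller-Hinton broth. Wells held 90 µL of about 2 × 10^5 CFU/mL inoculum plus 10 µL of serially diluted peptidomimetic, range 0.7-100 µg/mL. Plates were incubated overnight with agitation at 37 °C and absorbance read at 600 nm after 18 h. Controls: inoculum without compound, and uninoculated broth. Run in triplicate.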

[2] = Induction of hemolysis in human RBC assessed as hemoglobin release after 1 hr by microtiter plate reader analysis; assay type: cell-based, Erythrocyte; details: for HC10: erythrocyte, 1 h; for HC50 at 1 h: red blood cells
Method in brief: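 Freshly isolated human RBCs washed three times in PBS (35 mM phosphate, 150 mM NaCl, pH 7.2) and used as a 4% (v/v) suspension. Mixed 1:1 with twofold serial dilutions of compound, incubated 1 h at 37 °C without agitation, then centrifuged. Supernatant A540 read. PBS defined 0% and 1% Triton X-100 defined 100% lysis; HC50 and HC10 derived.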

[3] = Retention time of the compound by HPLC analysis; assay type: physicochemical
Method in brief: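 Analytical RP-HPLC on a C18 column (5 µm, 4.6 × 250 mm) at room temperature. Run a linear gradient of 0.5-60% acetonitrile containing 0.05% TFA against water containing 0.05% TFA at 0.5 mL/min.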

Escherichia coli = assay: Antibacterial activity against Escherichia coli MTCC 723 assessed as growth inhibition after 18 hrs by CLSI microdilution broth assay; assay type: functional; details: MTCC 723, 18 h
Pseudomonas aeruginosa = assay: Antibacterial activity against Pseudomonas aeruginosa MTCC 2295 assessed as growth inhibition after 18 hrs by CLSI microdilution broth assay; assay type: functional; details: MTCC 2295, 18 h
Staphylococcus aureus [4] = assay: Antibacterial activity against Staphylococcus aureus MTCC 3160 assessed as growth inhibition after 18 hrs by CLSI microdilution broth assay; assay type: functional; details: MTCC 3160, 18 h
Bacillus subtilis = assay: Antibacterial activity against Bacillus subtilis MTCC 2763 assessed as growth inhibition after 18 hrs by CLSI microdilution broth assay; assay type: functional; details: MTCC 2763, 18 h
Staphylococcus aureus [5] = assay: Antibacterial activity against methicillin-resistant Staphylococcus aureus ATCC BAA-1720 assessed as growth inhibition after 18 hrs by CLSI microdilution broth assay; assay type: functional; details: ATCC BAA-1720, 18 h; method in brief: as §1
[6] = Selectivity ratio of HC50 for hemolysis in human RBC to MIC for Staphylococcus aureus

Row | SMILES | MIC [1] [mg/L] | HC10 [2] [µg/mL] | HC50 at 1 h [2] [µg/mL] | Retention_time [3] [min] | MIC (Escherichia coli) [mg/L] | MIC (Pseudomonas aeruginosa) [mg/L] | MIC (Staphylococcus aureus [4]) [mg/L] | MIC (Bacillus subtilis) [mg/L] | MIC (Staphylococcus aureus [5]) [mg/L] | Selectivity ratio [6]
1 | N=C(N)NCCCC(NC(=O)c1cccc(NC(=O)C(N)Cc2c[nH]c3ccccc23)c1)C(N)=O (centres undefined) | > 200 | 400 | > 500 | 26.553 | > 200 | > 200 | > 200 | > 200 | > 200 | –
2 | N=C(N)NCCCC(NC(=O)C(Cc1ccccc1)NC(=O)c1cccc(NC(=O)C(Cc2ccccc2)NC(=O)C(CCCNC(=N)N)NC(=O)C(N)Cc2ccccc2)c1)C(N)=O (centres undefined) (H-FRF[3Abz]FR-NH2; configuration not given here) | 120 (≈ 135 µM) | 125 | 310 | 26.225 | > 200 | > 200 | 120 (≈ 135 µM) | 150 (≈ 169 µM) | 125 (≈ 140 µM) | 2.58
3 | NCCCC(NC(=O)C(Cc1ccccc1)NC(=O)c1cccc(NC(=O)C(Cc2ccccc2)NC(=O)C(CCCN)NC(=O)C(N)Cc2ccccc2)c1)C(N)=O (centres undefined) (H-F[Orn]F[3Abz]F[Orn]-NH2; configuration not given here) | > 200 | 180 | 400 | 25.038 | > 200 | > 200 | 150 (≈ 186 µM) | > 200 | > 200 | 2.66
4 | N=C(N)NCCCC(N)C(=O)NC(CCCNC(=N)N)C(=O)NC(Cc1ccccc1)C(=O)Nc1cccc(C(=O)NC(Cc2ccccc2)C(=O)NC(CCCNC(=N)N)C(N)=O)c1 (centres undefined) (H-RRF[3Abz]FR-NH2; configuration not given here) | 170 (≈ 189 µM) | 130 | 375 | 24.871 | > 200 | > 200 | 150 (≈ 167 µM) | 200 (≈ 222 µM) | 150 (≈ 167 µM) | 2.5
5 | N=C(N)NCCCC(N)C(=O)NC(CCCNC(=N)N)C(=O)NC(Cc1c[nH]c2ccccc12)C(=O)NC(Cc1c[nH]c2ccccc12)C(=O)NC(CCCNC(=N)N)C(N)=O (centres undefined) (H-RRWWR-NH2; configuration not given here) | 20 (≈ 23.3 µM) | 90 | 240 | 29.606 | 75 (≈ 87.4 µM) | 100 (≈ 117 µM) | 25 (≈ 29.1 µM) | 70 (≈ 81.6 µM) | 25 (≈ 29.1 µM) | 9.6
6 | N=C(N)NCCCC(N)C(=O)NC(CCCNC(=N)N)C(=O)NC(Cc1c[nH]c2ccccc12)C(=O)Nc1cccc(C(=O)NC(Cc2c[nH]c3ccccc23)C(=O)NC(CCCNC(=N)N)C(N)=O)c1 (centres undefined) (H-RRW[3Abz]WR-NH2; configuration not given here) | 6.25 (≈ 6.4 µM) | 100 | 355 | 27.402 | 17.5 (≈ 17.9 µM) | 25 (≈ 25.6 µM) | 6.25 (≈ 6.4 µM) | 25 (≈ 25.6 µM) | 5 (≈ 5.12 µM) | 56.8
7 | N=C(N)NCCCC(N)C(=O)NC(Cc1c[nH]c2ccccc12)C(=O)NC(CCCNC(=N)N)C(=O)Nc1cccc(C(=O)NC(Cc2c[nH]c3ccccc23)C(=O)NC(CCCNC(=N)N)C(N)=O)c1 (centres undefined) (H-RWR[3Abz]WR-NH2; configuration not given here) | 50 (≈ 51.2 µM) | 210 | 400 | 27.446 | 120 (≈ 123 µM) | 120 (≈ 123 µM) | 50 (≈ 51.2 µM) | 125 (≈ 128 µM) | 40 (≈ 40.9 µM) | 8
8 | N=C(N)NCCCC(N)C(=O)NC(Cc1c[nH]c2ccccc12)C(=O)NC(Cc1c[nH]c2ccccc12)C(=O)Nc1cccc(C(=O)NC(CCCNC(=N)N)C(=O)NC(CCCNC(=N)N)C(N)=O)c1 (centres undefined) (H-RWW[3Abz]RR-NH2; configuration not given here) | 25 (≈ 25.6 µM) | 255 | 420 | 26.96 | 70 (≈ 71.6 µM) | 75 (≈ 76.8 µM) | 25 (≈ 25.6 µM) | 75 (≈ 76.8 µM) | 25 (≈ 25.6 µM) | 16.8
9 | N=C(N)NCCCC(N)C(=O)NC(Cc1c[nH]c2ccccc12)C(=O)Nc1cccc(C(=O)NC(CCCNC(=N)N)C(N)=O)c1 (centres undefined) (H-RW[3Abz]R-NH2; configuration not given here) | 70 (≈ 110 µM) | 205 | 500 | 23.821 | 70 (≈ 110 µM) | 75 (≈ 118 µM) | 50 (≈ 78.8 µM) | 100 (≈ 158 µM) | 60 (≈ 94.5 µM) | 10
10 | N=C(N)NCCCC(N)C(=O)NC(Cc1c[nH]c2ccccc12)C(=O)Nc1cccc(C(=O)NC(CCCNC(=N)N)C(=O)NC(CCCNC(=N)N)C(N)=O)c1 (centres undefined) (H-RW[3Abz]RR-NH2; configuration not given here) | 75 (≈ 94.8 µM) | 350 | > 500 | 22.534 | 100 (≈ 126 µM) | 75 (≈ 94.8 µM) | 70 (≈ 88.5 µM) | 100 (≈ 126 µM) | 75 (≈ 94.8 µM) | > 7.14
11 | N=C(N)NCCCC(N)C(=O)NC(Cc1c[nH]c2ccccc12)C(=O)Nc1cccc(C(=O)NC(Cc2c[nH]c3ccccc23)C(=O)NC(CCCNC(=N)N)C(N)=O)c1 (centres undefined) (H-RW[3Abz]WR-NH2; configuration not given here) | 12.5 (≈ 15.2 µM) | 250 | 410 | 23.89 | 40 (≈ 48.7 µM) | 50 (≈ 60.9 µM) | 12.5 (≈ 15.2 µM) | 50 (≈ 60.9 µM) | 10 (≈ 12.2 µM) | 32.8
12 | N=C(N)NCCCC(NC(=O)C(Cc1c[nH]c2ccccc12)NC(=O)c1cccc(NC(=O)C(CCCNC(=N)N)NC(=O)C(CCCNC(=N)N)NC(=O)C(N)Cc2c[nH]c3ccccc23)c1)C(N)=O (centres undefined) (H-WRR[3Abz]WR-NH2; configuration not given here) | 10 (≈ 10.2 µM) | 190 | 380 | 27.66 | 50 (≈ 51.2 µM) | 50 (≈ 51.2 µM) | 15 (≈ 15.4 µM) | 70 (≈ 71.6 µM) | 12.5 (≈ 12.8 µM) | 25.3
13 | NCCCC(N)C(=O)NC(CCCN)C(=O)NC(Cc1ccccc1)C(=O)Nc1cccc(C(=O)NC(Cc2ccccc2)C(=O)NC(CCCN)C(N)=O)c1 (centres undefined) (H-[Orn][Orn]F[3Abz]F[Orn]-NH2; configuration not given here) | > 200 | 210 | 490 | 23.313 | > 200 | > 200 | > 200 | > 200 | > 200 | –
14 | CN[C@H](CC(C)C)C(=O)N[C@H]1C(=O)N[C@@H](CC(N)=O)C(=O)N[C@H]2C(=O)N[C@H]3C(=O)N[C@H](C(=O)N[C@H](C(=O)O)c4cc(O)cc(O)c4-c4cc3ccc4O)[C@H](O)c3ccc(c(Cl)c3)Oc3cc2cc(c3O[C@@H]2O[C@H](CO)[C@@H](O)[C@H](O)[C@H]2O[C@H]2C[C@](C)(N)[C@H](O)[C@H](C)O2)Oc2ccc(cc2Cl)[C@H]1O [VANCOMYCIN] | – | – | – | – | – | – | – | – | 1.5 (≈ 1.04 µM) | –
